A short description of data set [1]: n-Octanol/sorensen buffer partition coefficient, log D of compound at 50 uM at pH 7 after 10 mins by shake-flask method. Type of data set: physicochemical. The procedure, abridged: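 Shake-flask at 25 °C: 50 µM photosensitizer in 10 mM Sörensen buffer pH 6.8 vigorously mixed with equal volume n-octanol for 10 min, phases separated by centrifugation; aqueous-phase absorbance before and after partitioning gives the coefficient.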

Data set [2] in a line: Photodegradation of compound in water at 10 uM in presence of LED illumination at 5.6 J/cm'2 for 10 mins by UV/VIS/NIR spectrometer. Type of data set: physicochemical. Particulars: read-out: Drug degradation. The procedure, abridged: (§1)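 10 µM in water in a 1 cm quartz cuvette, illuminated at 435 nm with the bacterial-testing LED (9.4 mW/cm²); absorption spectra taken at set time intervals, chromophore band 380–460 nm followed; half-life from extrapolation.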

Data set [3] in a line: Induction of reactive oxygen species formation assessed as singlet oxygen quantum yield at 2 uM measured over 20 mins by luminescence assay. Type of data set: functional. Particulars: in the assay text read “over 50 secs” for “over 20 mins”. The procedure, abridged: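 Singlet oxygen luminescence at 1270 nm from a 2 µM solution compared against TMPyP (0.5 µM) as reference, relating absorbed energy to emission; excitation at 405 nm with a tunable laser at 107, 162, 255 and 283 mW for 50 s each.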

Data set [4] concerns Escherichia coli. The data set is described as follows: Photodynamic antibacterial activity against Escherichia coli ATCC 25922 assessed as reduction in bacterial burden at 50 uM complexed with PVP in presence of LED irradiation at LED light at 33.8 J/cm2. The data set is classed as functional, organism-based.
For data set [5], the system named is Escherichia coli. Briefly: Photodynamic antibacterial activity against Escherichia coli ATCC 25922 assessed as CFU log reduction at 100 uM complexed with PVP in presence of LED irradiation at LED light at 33.8 J/cm2 relative to control. The data set is classed as functional.
Data set [6] can be described thus: Stability of compound in DMSO-d6 at 10 mM incubated up to 130 degC measured after > 10 mins by NMR method. Type of data set: physicochemical. Particulars: 10000 µM. The procedure, abridged:
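1H NMR at 10 mM heated stepwise from room temperature through 40–130 °C in 10 °C steps, then cooled back to room temperature; aggregation/stability judged from aromatic-region shifts; external TMS reference, 400 MHz.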

The nature of data set [7]: Aggregating behavior of compound at 1 to 2 mM by NMR analysis. The data set is classed as physicochemical. The conditions noted are these: 2000 µM. The essentials:
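1H NMR in D2O at 20, 10, 5, 2 and 1 mM; aggregation judged from signal shifts and multiplet changes in the aromatic region (6.5–8 ppm), referenced to external TMS, 400 MHz.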

Another data set has as its system Staphylococcus aureus. Briefly: Photodynamic antibacterial activity against Staphylococcus aureus ATCC 25923 assessed as CFU log reduction at 50 uM irradiated for 5 mins in presence of blueV lamp irradiation at 5.3 J/cm2 and measured after 24 hrs. The data set is classed as functional. The procedure, abridged:
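S. aureus ATCC25923 grown aerobically at 37 °C in Mueller-Hinton broth, pelleted and resuspended in distilled water to OD600 0.6 (~10^8 cells/mL); incubated 1 min with photosensitizer in 96-well plates, irradiated with BlueV source (390–460 nm, 20 mW/cm²) to 5.3 J/cm²; CFU by Miles-Misra on Mueller-Hinton agar after 24 h at 37 °C; log reduction versus untreated control; ≥3 replicates.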

Data set [8] deals with Escherichia coli. Briefly: Dark toxicity in Escherichia coli ATCC 25922 assessed as decrease in viable cells at 10 uM. The data set is classed as organism-based. Particulars: in vivo. The essentials: (§2)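 E. coli ATCC25922 prepared as for phototoxicity (2 h subculture, DPBS resuspension), incubated with photosensitizer at 37 °C, 175 rpm, but kept in foil-wrapped plates without illumination; CFU counted from serial dilutions on Todd-Hewitt/yeast extract agar after overnight 37 °C, compared against untreated, unilluminated control; three biological replicates.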

Data set [9] in a line: Stability of compound in diluted HCl at 50 uM after 4 hrs by UV-Vis spectrophotometric method. Type of data set: physicochemical. Particulars: buffer. The essentials:
(§3)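 UV-Vis spectra recorded after 4 h incubation in buffer solutions at different pH values, acidic down to pH 2 and alkaline above pH 10.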

The nature of data set [10]: Stability of compound in diluted NaOH at 50 uM after 4 hrs by UV-Vis spectrophotometric method. The data set is classed as physicochemical. The procedure, abridged: as §3
The subject of data set [11] is Escherichia coli. Briefly: Dark toxicity in Escherichia coli ATCC 25922 assessed as decrease in viable cells at 50 uM relative to control. Particulars: in vivo. Type of data set: organism-based. The procedure, abridged:
as §2

A short description of data set [12]: Drug level in 0.1 M phosphate buffer treated with curcumin at pH 7.2 at 37 degC after 30 mins by HPLC method. The data set is classed as physicochemical. Particulars: pH 7.2, 0.5 h.
The nature of data set [13]: Aggregating behavior of compound up to 1 mM by UV-Vis spectroscopic analysis. Type of data set: physicochemical. The procedure, abridged:
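UV-Vis absorption spectra in H2O over 100–1000 µM; dimerization judged from spectral changes within error margins.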

For data set [14], the system named is Escherichia coli. The data set is described as follows: Photodynamic antibacterial activity against Escherichia coli ATCC 25922 assessed as CFU log reduction irradiated for 1.5 mins in presence of 0.85 J/cm2 and measured after 24 hrs. The data set is classed as functional. The conditions noted are these: ATCC 25922, light or radiation study, read-out: MBC99.9.

In data set [15] the test system is Escherichia coli. Briefly: Photodynamic antibacterial activity against Escherichia coli ATCC 25922 assessed as CFU log reduction at 10 uM irradiated for 2.5 mins in presence of 1.41 J/cm2 and measured after 24 hrs. Type of data set: functional.
The nature of data set [16]: Photodegradation of compound in water at 10 uM in presence of LED illumination at 16.9 J/cm'2 for 30 mins by UV/VIS/NIR spectrometer. Type of data set: physicochemical. Particulars: read-out: Drug degradation. The essentials:
as §1

Data set [17] can be described thus: Half life of compound in water at 10 uM in presence of LED illumination at 9.4 mW/cm'2 by UV/VIS/NIR spectrometer. The data set is classed as physicochemical. The essentials: as §1
Data set [18] has as its system Escherichia coli. The data set is described as follows: Photodynamic antibacterial activity against Escherichia coli ATCC 25922 assessed as CFU log reduction irradiated for 5 to 25 mins in presence of LED light at 33.8 J/cm2 and measured after 24 hrs. Type of data set: functional. The conditions noted are these: ATCC 25922, light or radiation study, read-out: MBC99.9. The procedure, abridged:
(§4)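 E. coli ATCC25922 grown overnight at 37 °C (175 rpm) in Todd-Hewitt broth + 0.3% yeast extract, diluted to A 0.05, grown 2 h (A600 0.3–0.45), pelleted and resuspended in DPBS; incubated with photosensitizer 5 or 25 min at 37 °C, illuminated with 435 nm LED array (9.4 mW/cm², 33.8 J/cm²) while shaken; serial dilutions plated, CFU counted after overnight 37 °C. Log reduction versus untreated, unilluminated control; ≥3 biological replicates; detection limit 10 CFU/mL.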

In data set [19] the test system is Escherichia coli. Briefly: Photodynamic antibacterial activity against Escherichia coli ATCC 25922 assessed as CFU log reduction at 10 uM irradiated for 5 to 25 mins in presence of LED light at 33.8 J/cm2 and measured after 24 hrs relative to control. The data set is classed as functional. The essentials:
as §4

Here are results for eleven molecules from ChEMBL document CHEMBL4261577, “CureCuma-cationic curcuminoids with improved properties and enhanced antimicrobial photodynamic activity” (Eur J Med Chem, 2018).

SMILES strings stand for the structures. Calls of active or inactive are those of the source. Some results are limits rather than exact numbers.

The term logD denotes the decadic logarithm of the distribution of all forms, ionised or not, between an organic phase and buffer at a given pH. High values mean a more lipophilic compound, low ones a more hydrophilic compound. `COc1cc(/C=C/C(=O)CC(=O)/C=C/c2ccc(OCCOCCN)c(OC)c2)ccc1OCCOCCN.Cl.Cl` returned a logD at 10 min, 50 µM in [1] of -1.6. Besides, the degraded at 10 min, 10 µM in data set [2] was below 10%. Also, the Activity in [3] is below 1%.

Turning to `COc1cc(/C=C/C(=O)CC(=O)/C=C/c2ccc(O)c(OC)c2)ccc1O` [CURCUMIN], the result with Escherichia coli [4] was inactive. For the same molecule, the Activity in the data set on Escherichia coli [5] came to 0.3 deltalog10CFU/ml.

For the molecule `COc1cc(OCCN)ccc1/C=C/C(=O)CC(=O)/C=C/c1ccc(OCCN)cc1OC.Cl.Cl`, in data set [1], the logD at 10 min, 50 µM was -1.1. Moreover, in [2], the degraded at 10 min, 10 µM is below 10%. Moreover, the Activity in data set [3] is below 1%.

On to `Cl.Cl.NCCCOc1ccc(/C=C/C(=O)CC(=O)/C=C/c2ccc(OCCCN)c(OCc3ccccc3)c2)cc1OCc1ccccc1`, for which the logD at 10 min, 50 µM in data set [1] was -0.6. The degraded at 10 min, 10 µM in [2] was below 10%. In data set [3], the Activity was below 1%.

In data set [1], `Cc1cc(/C=C/C(=O)CC(=O)/C=C/c2ccc(OCCN)c(C)c2)ccc1OCCN.Cl.Cl` gave a logD at 10 min, 50 µM of -0.8. Further, the degraded at 10 min, 10 µM in data set [2] was below 10%. Also, the Activity in [3] was below 1%. The Stability result in [6] was “Stable”.

Regarding `COc1cc(/C=C/C(=O)CC(=O)/C=C/c2ccc(OCCN)c(OC)c2)ccc1OCCN.Cl.Cl`, the logD at 10 min, 50 µM in data set [1] is -1.2. Moreover, the Activity result was “Active” in data set [7], “Non-Toxic” in the data set with Escherichia coli [8], below 1% in data set [3] and 0.5 deltalog10CFU/ml in the data set with Escherichia coli [11]. Besides, in the data set on Staphylococcus aureus, the log reduction worked out at 5.2 log10 CFU/mL. Further, the degraded at 10 min, 10 µM in data set [2] was below 10%. Further, the figures for the Stability result in [9] and in data set [10] were “Stable” and “Unstable”, respectively.

For `CC(C)=O` [ACETONE], the Drug metabolism result in data set [12] is “Metabolite_Detected”.

For `Cl.Cl.Cl.Cl.Cl.Cl.NCCOc1cc(/C=C/C(=O)CC(=O)/C=C/c2cc(OCCN)c(OCCN)c(OCCN)c2)cc(OCCN)c1OCCN`, the logD at 10 min, 50 µM in data set [1] was below -2. Also, in [2], the degraded at 10 min, 10 µM is below 10%. In addition, the Activity in [3] was below 1%.

For the molecule `Cl.Cl.NCCOc1ccc(/C=C/C(=O)CC(=O)/C=C/c2ccc(OCCN)cc2)cc1`, in data set [1], the log distribution coefficient (logD) at 10 min, 50 µM was -0.9. Further, the degraded at 10 min, 10 µM in [2] was below 10%. In addition, in data set [3], the Activity was below 1%.

For the molecule `COc1cc(C=O)ccc1O` [VANILLIN], in [12], the Drug metabolism entry is given as “Metabolite_Detected”.

As a reminder, the half-life is the time needed for the level to fall by half in the phase considered. `Cl.Cl.Cl.Cl.NCCOc1ccc(/C=C/C(=O)CC(=O)/C=C/c2ccc(OCCN)c(OCCN)c2)cc1OCCN`: the Activity result in data set [13] is “Active”; in the data set with Escherichia coli [8], “Non-Toxic”; in the data set on Escherichia coli [15], above 5 deltalog10CFU/ml; in data set [3], below 1%; in the data set with Escherichia coli [11] it was 1 deltalog10CFU/ml; in the data set on Escherichia coli [19], 5 deltalog10CFU/ml. The molecule further had a logD at 10 min, 50 µM in [1] below -2. Further, in the data set on Staphylococcus aureus, the log reduction is 5.3 log10 CFU/mL. For the same molecule, the MBC in the data set on Escherichia coli [14] worked out at 10 µM; in the data set with Escherichia coli [18] it was 5 µM. In addition, in [2], the degraded at 10 min, 10 µM was below 10%. Besides, in [16], the degraded at 0.5 h, 10 µM worked out at 20%. Also, the half-life at 10 µM in data set [17] worked out at 1 h. Also, the Stability entry in data set [9] is “Stable”; in data set [10], “Unstable”.
